# Assay results published in ChEMBL document CHEMBL1152819, “Evaluation of hexadecyloxypropyl-9-R-[2-(Phosphonomethoxy)propyl]- adenine, CMX157, as a potential treatment for human immunodeficiency virus type 1 and hepatitis B virus infections” (Antimicrob Agents Chemother, 2007).
# Columns and labels:
# [1] = test system: Human immunodeficiency virus 1; assay: Antiviral activity against HIV1 LAI in human MT2 cells assessed as inhibition of p24 antigen production by ELISA; type: functional, organism-based; conditions: Human immunodeficiency virus 1, LAI
# Outline: (§1)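 MT-2 cells in RPMI 1640 with 10% FBS and 10 mM HEPES, infected with HIV-1 LAI at MOI 0.001 TCID50/cell. Incubated with threefold serial dilutions, three wells per dilution. EC50 taken as the concentration inhibiting p24 antigen production by 50%.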
# Rattus norvegicus [2] = assay: Toxicity in Sprague-Dawley rat assessed as change in food consumption at 10 to 100 mg/kg, po administered daily for 7 days; type: organism-based; set-up: dose 10-100 mg/kg, route oral; conditions: in vivo, 168 h
# Outline: (§2)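 Sprague-Dawley rats (3/sex/group), 8–12 weeks old, given vehicle or 10, 30 or 100 mg/kg/day orally once daily for 7 days. Mortality, morbidity, clinical observations, body weight and food consumption recorded daily.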
# Rattus norvegicus [3] = assay: Toxicity in Sprague-Dawley rat assessed as change in body weight at 10 to 100 mg/kg, po administered daily for 7 days; type: organism-based; set-up: dose 10-100 mg/kg, route oral; conditions: in vivo, 168 h; outline: as §2
# Rattus norvegicus [4] = assay: Toxicity in Sprague-Dawley rat assessed as mortality at 10 to 100 mg/kg, po administered daily for 7 days; type: organism-based; set-up: dose 10-100 mg/kg, route oral; conditions: in vivo, 168 h; outline: as §2
# HepG2 = assay: Cytotoxicity against human HepG2 cells by MTS assay; type: cell-based; conditions: Homo sapiens, HepG2
# Outline: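 Exponentially growing HepG2 cells (parent hepatoma line); cytostatic effect measured by MTS method.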
# [5] = Selectivity index, ratio of CC50 for human HepG2 cells to EC50 for HBV
# [6] = Selectivity index, ratio of CC50 for human HepG2(2.2.15) cells to EC50 for HBV
# Hepatitis B virus [7] = assay: Antiviral activity against HBV in human HepAD38 cells assessed as intracellular viral DNA levels treated for 3 days measured on day 6 […] by RT-PCR; type: functional, organism-based
# Outline: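 HepAD38 cells seeded at 5 x 10^5/well, grown 2-3 days with 0.3 µg/ml tetracycline, then induced by PBS wash and tetracycline/G418-free medium with or without compound at 37°C, 5% CO2. Medium changed after 3 days. Intracellular HBV DNA measured on day 6 postinduction by TaqMan real-time PCR against a plasmid standard curve, given as % of mock.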
# [8] = Cytotoxicity against human HepG2(2.2.15) cells after 24 hrs by neutral red uptake assay; type: cell-based; conditions: Homo sapiens, HepG2 2.2.15, 24 h
# Outline: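 Confluent 2.2.15 cells given nine daily treatments. Neutral red uptake read by absorbance of internalized dye 24 h after the last treatment, three cultures per concentration.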
# Hepatitis B virus [9] = assay: Antiviral activity against HBV in human HepG2(2.2.15) cells assessed as viral DNA levels treated for 9 days measured after 24 hrs; type: functional, organism-based
# Outline: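 Confluent 2.2.15 cells in RPMI 1640 with 2% FBS, given nine consecutive daily doses with daily medium change (six cultures per concentration on two replicate plates). HBV DNA quantified by blot hybridization 24 h after the last treatment.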
# [10] = Selectivity index, ratio of CC50 for human PBMC to EC50 for HIV1 clade B HT/92/599 isolate
# Outline: (§3)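 Fresh human PBMCs, seronegative for HIV and HBV, infected with HIV-1 clade B HT/92/599. Antiviral read-out by reverse transcriptase reduction; cytotoxicity by XTT staining. EC50, CC50 and CC50/EC50 taken from data plots, given as mean ± standard deviation of triplicate determinations.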
# [11] = Cytotoxicity against human PBMC by XTT assay; type: cell-based; outline: as §3
# [12] = Selectivity index, ratio of CC50 for human MT2 cells to EC50 for HIV1 LAI; type: toxicity, cell-based; conditions: read-out: Ratio CC50/EC50
# [13] = test system: Human immunodeficiency virus 1; assay: Antiviral activity against HIV1 clade B HT/92/599 isolate in human PBMC assessed as reduction in reverse transcriptase; type: functional, organism-based; conditions: Human immunodeficiency virus 1, clade B; outline: as §3
# [14] = Cytotoxicity against human MT2 cells; type: cell-based
# Outline: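 MT-2 cells in RPMI 1640 with 10% FBS and 10 mM HEPES, exposed to threefold serial drug dilutions. CC50 calculated from cell counts and viability.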
# [15] = Elimination half life in Sprague-Dawley rat at 100 mg/kg, po administered daily for 7 days measured on day 7; type: ADME, organism-based; set-up: dose 100 mg/kg, route oral; conditions: in vivo, read-out: beta t1/2 (converted)
# Outline: (§4)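 Oral once daily for 7 days, vehicle or 10, 30 or 100 mg/kg/day, Sprague-Dawley rats 8-12 weeks old, not fasted. Plasma sampled 0.5, 1, 2, 4, 12, 24 h after dosing on days 1 and 7 (1 rat/sex/time point). CMX157 and tenofovir measured by HPLC-MS/MS, LOQ 1 ng/ml (values below set to zero). Noncompartmental analysis; Cmax/Tmax by direct observation, AUC by linear-log trapezoidal rule.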
# [16] = Elimination half life in Sprague-Dawley rat at 100 mg/kg, po administered daily for 7 days measured on day 1; type: ADME, organism-based; set-up: dose 100 mg/kg, route oral; conditions: in vivo, read-out: beta t1/2 (converted); outline: as §4
# [17] = AUC (0 to 24 hrs) in Sprague-Dawley rat at 100 mg/kg, po administered daily for 7 days measured on day 7; type: ADME, organism-based; set-up: time < 24 hr, dose 100 mg/kg, route oral; conditions: plasma; outline: as §4
# [18] = AUC (0 to 24 hrs) in Sprague-Dawley rat at 100 mg/kg, po administered daily for 7 days measured on day 1; type: ADME, organism-based; set-up: time < 24 hr, dose 100 mg/kg, route oral; conditions: plasma
# Outline: (§5)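 Sprague-Dawley rats, 8–12 weeks old, dosed orally once daily for 7 days and not fasted. Blood taken at 0.5, 1, 2, 4, 12 and 24 h after dosing on days 1 and 7, one rat/sex/time point. Plasma deproteinized, analyte separated by mixed-mode HPLC and quantified by MS/MS, LOQ 1 ng/ml, values below LOQ set to zero. Noncompartmental analysis: Tmax read from plotted data, AUC by linear-log trapezoidal rule.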
# [19] = AUC (0 to 24 hrs) in Sprague-Dawley rat at 30 mg/kg, po administered daily for 7 days measured on day 7; type: ADME, organism-based; set-up: time < 24 hr, dose 30 mg/kg, route oral; conditions: plasma; outline: as §4
# [20] = AUC (0 to 24 hrs) in Sprague-Dawley rat at 30 mg/kg, po administered daily for 7 days measured on day 1; type: ADME, organism-based; set-up: time < 24 hr, dose 30 mg/kg, route oral; conditions: plasma; outline: as §5
# [21] = AUC (0 to 24 hrs) in Sprague-Dawley rat at 10 mg/kg, po administered daily for 7 days measured on day 7; type: ADME, organism-based; set-up: time < 24 hr, dose 10 mg/kg, route oral; conditions: plasma; outline: as §4
# [22] = AUC (0 to 24 hrs) in Sprague-Dawley rat at 10 mg/kg, po administered daily for 7 days measured on day 1; type: ADME, organism-based; set-up: time < 24 hr, dose 10 mg/kg, route oral; conditions: plasma; outline: as §5
# [23] = Tmax in Sprague-Dawley rat at 100 mg/kg, po administered daily for 7 days measured on day 7; type: ADME, organism-based; set-up: dose 100 mg/kg, route oral; conditions: in vivo; outline: as §5
# [24] = Tmax in Sprague-Dawley rat at 100 mg/kg, po administered daily for 7 days measured on day 1; type: ADME, organism-based; set-up: dose 100 mg/kg, route oral; conditions: in vivo; outline: as §5
# [25] = Tmax in Sprague-Dawley rat at 30 mg/kg, po administered daily for 7 days measured on day 7; type: ADME, organism-based; set-up: dose 30 mg/kg, route oral; conditions: in vivo; outline: as §5
# [26] = Tmax in Sprague-Dawley rat at 30 mg/kg, po administered daily for 7 days measured on day 1; type: ADME, organism-based; set-up: dose 30 mg/kg, route oral; conditions: in vivo; outline: as §5
# [27] = Tmax in Sprague-Dawley rat at 10 mg/kg, po administered daily for 7 days measured on day 7; type: ADME, organism-based; set-up: dose 10 mg/kg, route oral; conditions: in vivo; outline: as §5
# [28] = Tmax in Sprague-Dawley rat at 10 mg/kg, po administered daily for 7 days measured on day 1; type: ADME, organism-based; set-up: dose 10 mg/kg, route oral; conditions: in vivo; outline: as §5
# Rattus norvegicus [29] = assay: Toxicity in Sprague-Dawley rat assessed as microscopic lesions at 10 to 100 mg/kg, po administered daily for 7 days; type: organism-based; set-up: dose 10-100 mg/kg, route oral; conditions: in vivo, 168 h
# Outline: (§6)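 Sprague-Dawley rats (3/sex/group), 8–12 weeks old, given vehicle or 10, 30 or 100 mg/kg/day orally once daily for 7 days. Serum biochemistry, hematology and urinalysis done at day 7. At necropsy, control and high-dose rats examined grossly, organs weighed, and all tissues processed for histopathology.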
# Rattus norvegicus [30] = assay: Toxicity in Sprague-Dawley rat assessed as change in organ weight at 10 to 100 mg/kg, po administered daily for 7 days; type: organism-based; set-up: dose 10-100 mg/kg, route oral; conditions: in vivo, 168 h; outline: as §6
# Rattus norvegicus [31] = assay: Toxicity in Sprague-Dawley rat assessed as change in gross necroscopy at 10 to 100 mg/kg, po administered daily for 7 days; type: organism-based; set-up: dose 10-100 mg/kg, route oral; conditions: in vivo, 168 h; outline: as §6
# Rattus norvegicus [32] = assay: Toxicity in Sprague-Dawley rat assessed as change in urinalysis parameters at 10 to 100 mg/kg, po administered daily for 7 days; type: organism-based; set-up: dose 10-100 mg/kg, route oral; conditions: in vivo, 168 h; outline: as §6
# Rattus norvegicus [33] = assay: Toxicity in Sprague-Dawley rat assessed as change in clinical chemistry parameters at 10 to 100 mg/kg, po administered daily for 7 days; type: organism-based; set-up: dose 10-100 mg/kg, route oral; conditions: in vivo, 168 h; outline: as §6
# Rattus norvegicus [34] = assay: Toxicity in Sprague-Dawley rat assessed as change in erythrocyte morphology at 10 to 100 mg/kg, po administered daily for 7 days; type: organism-based; set-up: dose 10-100 mg/kg, route oral; conditions: in vivo, 168 h
# Rattus norvegicus [35] = assay: Toxicity in Sprague-Dawley rat assessed as change in coagulation parameters at 10 to 100 mg/kg, po administered daily for 7 days; type: organism-based; set-up: dose 10-100 mg/kg, route oral; conditions: in vivo, 168 h
# Rattus norvegicus [36] = assay: Toxicity in Sprague-Dawley rat assessed as hematological changes at 10 to 100 mg/kg, po administered daily for 7 days; type: organism-based; set-up: dose 10-100 mg/kg, route oral; conditions: in vivo, 168 h; outline: as §6
# Rattus norvegicus [37] = assay: Toxicity in Sprague-Dawley rat assessed as ophthalmological changes at 10 to 100 mg/kg, po administered daily for 7 days; type: organism-based; set-up: dose 10-100 mg/kg, route oral; conditions: in vivo, 168 h
# [38] = test system: Human immunodeficiency virus 1; assay: Antiviral activity against HIV1 in human MT2 cells; type: functional, organism-based; outline: as §1
smiles,measurement,setting,value
CCCCCCCCCCCCCCCCOCCCOP(=O)(O)CO[C@H](CO)Cn1cnc2c(N)ncnc21,EC50,[1],7 nM
CCCCCCCCCCCCCCCCOCCCOP(=O)(O)CO[C@H](C)Cn1cnc2c(N)ncnc21 [TENOFOVIR EXALIDEX],Activity,Rattus norvegicus [2],Non-toxic
same,Activity,Rattus norvegicus [3],Non-toxic
same,Activity,Rattus norvegicus [4],Non-toxic
same,EC50,HepG2,> 18800 nM
same,Ratio CC50/EC50,[5],38.4
same,Ratio CC50/EC50,[6],>187.5
same,EC50,Hepatitis B virus [7],490 nM
same,EC50,[8],> 300000 nM
same,EC50,Hepatitis B virus [9],1600 nM
same,Ratio CC50/EC50,[10],12000
same,CC50,[11],144000 nM
same,selectivity ratio,[12],> 5.4e+06
same,EC50,[13],12 nM
same,CC50,[14],54000 nM
same,EC50,[1],< 0.01 nM
same,half-life,[15],1.6 h
same,half-life,[16],2.5 h
same,AUC at 24 h,[17],8410 ng·h/mL
same,AUC(0-t) at 24 h,[18],5410 ng·h/mL
same,AUC at 24 h,[19],1540 ng·h/mL
same,AUC(0-t) at 24 h,[20],1830 ng·h/mL
same,AUC at 24 h,[21],435 ng·h/mL
same,AUC(0-t) at 24 h,[22],442 ng·h/mL
same,Tmax,[23],2 h
same,Tmax,[24],2 h
same,Tmax,[25],1 h
same,Tmax,[26],2 h
same,Tmax,[27],0.5 h
same,Tmax,[28],0.5 h
same,Activity,Rattus norvegicus [29],Non-toxic
same,Activity,Rattus norvegicus [30],Non-toxic
same,Activity,Rattus norvegicus [31],Non-toxic
same,Activity,Rattus norvegicus [32],Non-toxic
same,Activity,Rattus norvegicus [33],Non-toxic
same,Activity,Rattus norvegicus [34],Non-toxic
same,Activity,Rattus norvegicus [35],Non-toxic
same,Activity,Rattus norvegicus [36],Non-toxic
same,Activity,Rattus norvegicus [37],Non-toxic
CCCCCCCCCCCCCCCCOCCCOP(=O)(O)COCCn1cnc2c(NC3CC3)nc(N)nc21,EC50,[38],0.02 nM
CCCCCCCCCCCCCCCCOCCCOP(=O)(O)COCCn1cnc2c(N)nc(N)nc21,EC50,[38],0.02 nM
